Active and inactive are the calls of the source. The rule behind the calls is not given here.
Legend:
[1] = test system: MV4-11; assay: Cytotoxicity against human MV4-11 cells assessed as reduction in cell viability incubated for 24 hrs by celltiter-glo assay; type: functional, cell-based; conditions: MV4-11, 24 h
Method in brief: (§1)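 MV4;11 cells (WT or CASP1−/−), grown in RPMI 1640 with 10% FBS at 37 °C, 5% CO2, plated 2000 cells/well, dosed by pintool across 100 μM to 15.2 nM in three-fold steps for 24 h. Viability by CellTiter-Glo luminescence after 2 min shaking and 10 min at 25 °C. IC50 as mean ± SEM of three biological replicates.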

[2] = test system: MV4-11; assay: Cytotoxicity against human MV4-11 cells assessed as reduction in cell viability at 0.015 to 100 uM incubated for 24 hrs by celltiter-glo assay; type: functional; conditions: dose 0.015-100 µM; method in brief: as §1
[3] = test system: MV4-11; assay: Cytotoxicity against CASP1 knockout human MV4-11 cells assessed as reduction in cell viability at 0.015 to 100 uM incubated for 24 hrs by celltiter-glo assay; type: functional; conditions: dose 0.015-100 µM; method in brief: as §1
[4] = target: T1, Xaa-Pro dipeptidase (Homo sapiens, UniProt P12955); assay: (§2) Inhibition of recombinant human PEPD using Ala-Pro as substrate assessed as alanine release by measuring increase in fluorescense signal by fluorescence based analysis
T1 sequence (P12955 whole entry): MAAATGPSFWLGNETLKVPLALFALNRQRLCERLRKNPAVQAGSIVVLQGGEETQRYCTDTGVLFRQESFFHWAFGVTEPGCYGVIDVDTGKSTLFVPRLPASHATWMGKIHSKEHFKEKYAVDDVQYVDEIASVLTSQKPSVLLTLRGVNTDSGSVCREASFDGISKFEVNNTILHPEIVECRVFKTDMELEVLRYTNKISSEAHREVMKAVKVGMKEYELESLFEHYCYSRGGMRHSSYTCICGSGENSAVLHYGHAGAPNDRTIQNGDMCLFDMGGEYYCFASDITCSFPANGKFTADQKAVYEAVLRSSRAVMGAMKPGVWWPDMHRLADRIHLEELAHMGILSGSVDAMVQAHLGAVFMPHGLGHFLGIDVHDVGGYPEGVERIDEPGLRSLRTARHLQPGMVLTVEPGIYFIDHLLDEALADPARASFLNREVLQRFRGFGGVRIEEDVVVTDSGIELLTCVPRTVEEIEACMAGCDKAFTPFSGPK

[5] = test system: MV4-11; assay: Cytotoxicity against CASP1 knockout human MV4-11 cells assessed as reduction in cell viability incubated for 24 hrs by celltiter-glo assay; type: functional, cell-based; conditions: MV4-11, 24 h; method in brief: as §1
[6] = test system: MV4-11; assay: Cytotoxicity against human MV4-11 cells assessed as reduction in cell viability at 1 uM incubated for 24 hrs by celltiter-glo assay relative to control; type: functional
Method in brief: (§3)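 Single-dose viability screen. MV4;11 or OCI-AML2 cells at 2000 cells/well were exposed to 1 μM compound for 24 h. Viability was read by CellTiter-Glo luminescence and expressed as percent inhibition. Values are means of three biological replicates.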

[7] = test system: OCI-AML2; assay: Cytotoxicity against human OCI-AML2 cells assessed as reduction in cell viability at 1 uM incubated for 24 hrs by celltiter-glo assay relative to control; type: functional; method in brief: as §3
[8] = target: T2, Xaa-Pro dipeptidase (Homo sapiens) (UniProt P12955); assay: Inhibition of recombinant human PEPD using Ala-Pro as substrate assessed as alanine release by measuring increase in fluorescense signal at 1 uM by fluorescence based analysis relative to control
T2 sequence (whole entry): T1 sequence (P12955 whole entry)
Method in brief: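 Recombinant human PEPD at 50 nM was incubated with Ala-Pro at 40 μM final and compound. Released alanine was detected by coupled alanine transaminase/pyruvate oxidase conversion to H2O2 and resorufin fluorescence (Ex/Em 535/587 nm) at 25 °C.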

[9] = target: T3, Xaa-Pro aminopeptidase 1 (Homo sapiens, UniProt Q9NQW7); assay: Inhibition of 6-His tagged XPNPEP1 (unknown origin) expressed in Escherichia coli Rosetta DE3 cells using H-Lys(abz)-Pro-Pro-pNA as substrate at 20 uM incubated for 60 mins by fluorescence based analysis relative to control
Method in brief: (§4)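 His6-tagged XPNPEP1 was expressed in E. coli Rosetta DE3 (IPTG, 16 h, 37 °C) and purified on TALON resin. Enzyme at 3.5 nM was exposed to compound, then H-Lys(abz)-Pro-Pro-pNA was added at 100 μM final. Fluorescence (Ex/Em 320/410) was followed for 60 min. Single-point inhibition used 20 μM; IC50 as mean ± SEM of three biological replicates.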

[10] = target: T3, Xaa-Pro aminopeptidase 1; assay: Inhibition of 6-His tagged XPNPEP1 (unknown origin) expressed in Escherichia coli Rosetta DE3 cells using H-Lys(abz)-Pro-Pro-pNA as substrate incubated for 60 mins by fluorescence based analysis; method in brief: as §4
[11] = Stability in human MV4-11 cells assessed as retention time of parent compound incubated for 24 hrs by LC/MS analysis; type: ADME, cell-based; conditions: mv4-11, 24 h
Method in brief: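 Compound was held in MV4;11 conditioned medium for 24 h at 37 °C, then LC/MS was run, recording the retention times of the parent ester and its free acid.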

[12] = target: T2, Xaa-Pro dipeptidase (Homo sapiens); assay: as §2

T3 sequence (Q9NQW7 whole entry): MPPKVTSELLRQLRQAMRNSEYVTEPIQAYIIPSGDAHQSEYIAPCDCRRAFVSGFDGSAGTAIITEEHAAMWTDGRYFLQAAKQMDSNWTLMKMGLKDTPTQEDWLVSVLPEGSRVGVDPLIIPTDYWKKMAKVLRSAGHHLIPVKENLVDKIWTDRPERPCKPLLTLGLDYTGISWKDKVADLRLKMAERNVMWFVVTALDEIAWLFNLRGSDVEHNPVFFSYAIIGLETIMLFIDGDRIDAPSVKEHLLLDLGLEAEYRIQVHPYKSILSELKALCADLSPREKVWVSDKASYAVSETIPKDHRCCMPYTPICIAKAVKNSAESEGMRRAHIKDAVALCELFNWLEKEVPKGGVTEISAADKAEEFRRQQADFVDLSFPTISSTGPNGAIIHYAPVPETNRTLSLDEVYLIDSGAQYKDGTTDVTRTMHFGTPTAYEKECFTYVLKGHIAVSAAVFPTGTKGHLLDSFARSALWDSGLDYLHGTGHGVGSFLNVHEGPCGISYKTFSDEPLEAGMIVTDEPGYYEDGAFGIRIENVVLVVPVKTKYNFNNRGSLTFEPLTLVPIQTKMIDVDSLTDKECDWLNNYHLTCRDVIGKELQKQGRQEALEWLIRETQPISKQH

Row | Compound | IC50 [1] [µM] | Activity [2] [%] | Activity [3] [%] | also measured
1 | COC(=O)[C@H](CC(C)C)NC(=O)[C@@H](O)[C@H](N)CC(C)C | 19 | 30 | 12 | –
2 | COC(=O)[C@@H]1CCCN1C(=O)[C@@H](O)[C@@H](N)c1ccco1 | 14 | 23 | 71 | –
3 | CC(C)C[C@@H](N)[C@H](O)C(=O)N1CCCC1 | > 100 | 91 | 85 | IC50 [4]: > 100 µM
4 | COC(=O)[C@@H]1CCCN1C(=O)[C@@H](O)[C@H](N)c1ccc2ccoc2c1 | 60 | 44 | 85 | –
5 | COC(=O)[C@H](C)NC(=O)[C@@H]1CCCN1C(=O)[C@@H]1CCCN1C(=O)[C@@H](O)[C@H](N)CC(C)C | 35 | – | – | IC50 [5]: > 100 µM; Activity [6]: 107%; Activity [7]: 95%; inhibition [8]: 96%; inhibition [9]: 23%
6 | COC(=O)[C@H](CC(C)C)NC(=O)[C@@H](O)[C@H](N)Cc1ccccc1 [BESTATIN METHYL ESTER] | 3.9 | 11 | 11 | IC50 [4]: > 100 µM; IC50 [10]: 298 µM
7 | COC(=O)[C@@H]1CCCN1C(=O)[C@@H](O)[C@H](N)CCCCO | > 100 | 87 | 92 | –
8 | CC(C)C[C@H](NC(=O)[C@@H]1CCCN1C(=O)[C@@H](O)[C@H](N)CC(C)C)C(=O)NCCF | 3 | – | – | –
9 | COC(=O)[C@@H]1CCCN1C(=O)[C@@H](O)[C@H](N)CC(C)(C)C | > 100 | 20 | 100 | –
10 | CC(C)C[C@H](NC(=O)[C@@H]1CCCN1C(=O)[C@@H](O)[C@H](N)CC(C)C)C(=O)NCCc1ccc2ccccc2c1 | 0.43 | – | – | –
11 | COC(=O)[C@@H]1CCCN1C(=O)[C@@H](O)[C@H](N)Cc1ccccc1 | > 100 | 73 | 97 | –
12 | CC(C)C[C@H](NC(=O)[C@@H]1CCCN1C(=O)[C@@H](O)[C@H](N)CC(C)C)C(=O)NC(C)(C)C | 7.3 | – | – | –
13 | COC(=O)[C@@H]1CCCN1C(=O)[C@@H](O)[C@H](N)C1CC1 | > 100 | 85 | 102 | –
14 | CC(C)C[C@H](NC(=O)[C@@H]1CCCN1C(=O)[C@@H](O)[C@H](N)CC(C)C)C(=O)N1CCC1 | > 100 | – | – | –
15 | COC(=O)[C@H](Cc1ccccc1)NC(=O)[C@@H]1CCCN1C(=O)[C@@H](O)[C@H](N)CC(C)C | 0.66 | – | – | IC50 [5]: > 20 µM; Activity [6]: 72%; Activity [7]: 42%; inhibition [8]: 43%; inhibition [9]: 81%
16 | CC(C)C[C@@H](N)[C@H](O)C(=O)N1CCC[C@H]1c1nnn[nH]1 | > 100 | 85 | 95 | –
17 | C[C@H](NC(=O)[C@@H]1CCCN1C(=O)[C@@H]1CCCN1C(=O)[C@@H](O)[C@H](N)Cc1ccccc1)C(N)=O | > 20 | – | – | IC50 [5]: > 20 µM
18 | CC(C)C[C@H](NC(=O)[C@@H]1CCCN1C(=O)[C@@H](O)[C@H](N)CC(C)C)C(=O)NCCc1ccc2cc[nH]c2c1 | 1.3 | – | – | IC50 [4]: 10 µM; IC50 [10]: 2 µM
19 | CC(C)C[C@H](NC(=O)[C@@H]1CCCN1C(=O)[C@@H](O)[C@H](N)CC(C)C)C(=O)NCCc1ccc(-c2ccccc2)cc1 | 0.65 | – | – | –
20 | CC(C)C[C@H](NC(=O)[C@@H]1CCCN1C(=O)[C@@H](O)[C@H](N)CC(C)C)C(N)=O | > 100 | – | – | –
21 | CC(C)C[C@H](NC(=O)[C@@H]1CCCN1C(=O)[C@@H](O)[C@H](N)CC(C)C)C(=O)NCCc1ccccc1 | 0.84 | – | – | Retention_time [11]: 3.24 min

Row | Compound | IC50 [1] [µM] | Activity [2] [%] | Activity [3] [%] | also measured
22 | CC(C)C[C@@H](N)[C@H](O)C(=O)N1CCC[C@H]1CNS(C)(=O)=O | > 100 | 89 | 97 | IC50 [4]: > 100 µM
23 | COC(=O)[C@@H]1CC2(CC2)CN1C(=O)[C@@H](O)[C@H](N)CC(C)C | 8.1 | 43 | 101 | –
24 | CC(C)CCNC(=O)[C@@H]1CCCN1C(=O)[C@@H](O)[C@H](N)CC(C)C | 15 | 20 | 92 | –
25 | CC(C)C[C@H](NC(=O)[C@@H]1CCCN1C(=O)[C@@H](O)[C@H](N)CC(C)C)C(=O)O | – | – | – | inhibition [12]: Active; inhibition [10]: Active; Retention_time [11]: 2.6 min
26 | COC(=O)[C@@H]1CCCN1C(=O)[C@@H](O)[C@H](N)C(C)C | 46 | 23 | 104 | –
27 | CONC(=O)[C@@H]1CCCN1C(=O)[C@@H](O)[C@H](N)CC(C)C | > 100 | 95 | 103 | –
28 | COC(=O)[C@@H]1C[C@H](C)CN1C(=O)[C@@H](O)[C@H](N)CC(C)C | 5.6 | 10 | 96 | –
29 | CC(C)C[C@@H](N)[C@H](O)C(=O)N1CCC[C@H]1C(N)=O | 17 | 35 | 96 | –
30 | COC(=O)[C@@H]1CCCN1C(=O)[C@@H](O)[C@@H](N)c1cccs1 | 10 | 22 | 71 | –
31 | COC(=O)[C@@H]1CCCN1C(=O)[C@@H](O)[C@H](N)C12CC3CC(CC(C3)C1)C2 | > 100 | 83 | 98 | –
32 | CC(C)C[C@H](NC(=O)[C@@H]1CCCN1C(=O)[C@@H](O)[C@H](N)CC(C)C)C(=O)N(C)C | 8.2 | – | – | –
33 | CCCC[C@@H](N)[C@H](O)C(=O)N1CCC[C@H]1C(=O)OC | 11 | 20 | 98 | –
34 | COC(=O)[C@@H]1C[C@H](O)CN1C(=O)[C@@H](O)[C@H](N)CC(C)C | > 100 | 99 | 102 | IC50 [4]: > 100 µM
35 | COC(=O)[C@@H]1CCCN1C(=O)[C@@H](O)[C@H](N)CCC(F)(F)F | > 100 | 68 | 100 | –
36 | COC(=O)[C@@H]1CCCN1C(=O)[C@@H](O)[C@H](N)c1ccccc1 | 15 | 32 | 97 | –
37 | CONC(=O)[C@H](CC(C)C)NC(=O)[C@@H]1CCCN1C(=O)[C@@H](O)[C@H](N)CC(C)C | > 100 | – | – | –
38 | CC(C)C[C@H](NC(=O)[C@@H]1CCCN1C(=O)[C@@H](O)[C@H](N)CC(C)C)C(=O)NS(=O)(=O)N(C)C | > 100 | – | – | –
39 | COC(=O)[C@H](Cc1ccccc1)NC(=O)[C@@H](O)[C@H](N)CC(C)C | 5.4 | 8 | 7 | IC50 [4]: > 100 µM
40 | CC[C@H](C)[C@H](NC(=O)[C@@H]1CCCN1C(=O)[C@@H](O)[C@H](N)CC(C)C)C(=O)OC | 0.6 | – | – | IC50 [5]: > 20 µM; Activity [6]: 56%; Activity [7]: 42%; inhibition [8]: 48%; inhibition [9]: 68%
41 | COC(=O)[C@@H]1C[C@H](F)CN1C(=O)[C@@H](O)[C@H](N)CC(C)C | 61 | 32 | 94 | –
42 | CC(C)CCNC(=O)[C@H](CC(C)C)NC(=O)[C@@H]1CCCN1C(=O)[C@@H](O)[C@H](N)CC(C)C | 1 | – | – | –

Reference: ChEMBL document CHEMBL5380787, “Optimized M24B Aminopeptidase Inhibitors for CARD8 Inflammasome Activation” (J Med Chem, 2023)
